According to publication PMC6057249 (The Indian Journal of Medical Research, 2018):
Values after ≈ are worked out from the molar mass of the structure shown. Values joined by “and” are separate entries in the source; they are usually repeats but may differ in a detail not shown here. Identical values can stand only once. Like-named read-outs stand apart in the source and are kept apart here. Bridge positions count the residues as written; N and C are the ends. Square brackets hold non-standard residues; d marks the D form. Peptide text beside a SMILES is read from it. * marks the point of attachment. X1 = CC[C@H](C)CCCCC(=O)*; Dab = NCC[C@H](N)C(=O)O

Tests used:
[1] = type: in vivo, human; details: for AUC after 5th dose: individual patients, steady state, plasma, AUC0-8; for average steady-state concentration (Css, avg) of formed colistin, median: six patients receiving 2 MU q8h, no loading dose
In short: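 CMS was given by 1-h i.v. infusion every 8 h. Heparinized venous blood was drawn pre-dose, at end of infusion, then 30 min and 1.5, 2, 4, 6, 8 h after dose 1 and dose 5 (steady state). Plasma (200 μl) was stored at −80°C. CMS was acid-hydrolysed (5% formic acid, 30 min), and colistin A+B were quantified by UHPLC-MS/SRM against a reserpine internal standard. Values are total colistin, with outliers omitted.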

[2] = cited from earlier work
[3] = system: MDR Gram-negative infections; assay: Bacteriological profile and clinical outcome of patients on colistin monotherapy; type: in vivo, human; details: 1-2 MU i.v. every 8 h
In short: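 ICU patients >12 yr with normal renal function and bloodstream infection by an MDR Gram-negative organism susceptible only to colistin. They received colistin monotherapy as CMS by 1-h i.v. infusion every 8 h, without a loading dose, for […]. Follow-up cultures were taken. Exclusions were expected survival <72 h, pregnancy, burns >20% of body surface, and cystic fibrosis.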

Acinetobacter baumannii = assay: MIC for colistin by E-test; type: cell-based; details: isolate of the individual patient
In short: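 Organisms came from positive cultures of ICU patients with MDR Gram-negative bloodstream infection and were identified and susceptibility-tested. Colistin MIC for each patient's isolate was determined by E-test per the manufacturer's instructions.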

[4] = stored plasma samples; to be estimated within four months; ref [17]; cited from earlier work

Compound	terminal half-life, range ([1]; 2 MU i.v. every 8 h, after 1st dose) [h]	terminal half-life, range ([1]; 2 MU i.v. every 8 h, after 5th dose) [h]	AUC after 5th dose ([1]; 1 MU i.v. every 8 h)	AUC after 5th dose ([1]; 2 MU i.v. every 8 h)	Vd for a majority of patients ([1]; patients of this study)	average steady-state concentration (Css, avg) of formed colistin, median ([1]; after 1st dose) [ng/mL]	average steady-state concentration (Css, avg) of formed colistin, median ([1]; after 5th dose) [ng/mL]	apparent terminal t1/2 ([2]; 2 MU dosage regimen, ref Imberti et al [10]) [h]	t1/2 ([2]; after 2.8 MU dosage, ref Markou et al [11]) [h]	Vd ([2]; cystic fibrosis patients, single dose, ref [17])	Vd ([2]; cystic fibrosis patients, steady state, ref [17])	Vd ([2]; other Indian study, after both the single dose and at steady state, ref [7])	Vd ([2]; other studies, ref [10]) [L/kg]	follow up cultures ([3]; all nine patients)	patients who did not survive ([3]; nine patients) [per cent]	MIC (Acinetobacter baumannii) [µg/mL]	stability in stored samples (conversion of CMS to colistin) [4]
CC[C@H](C)CCCCC(=O)N[C@@H](CCN)C(=O)N[C@H](C(=O)N[C@@H](CCN)C(=O)N[C@H]1CCNC(=O)[C@H]([C@@H](C)O)NC(=O)[C@H](CCN)NC(=O)[C@H](CCN)NC(=O)[C@H](CC(C)C)NC(=O)[C@@H](CC(C)C)NC(=O)[C@H](CCN)NC1=O)[C@@H](C)O [colistin] (X1-[Dab]T[Dab][Dab][Dab][dL]L[Dab][Dab]T; lactam 4-C)	4.7 to 9.84	2.72 to 8.5	5.4 mg·h/L and 8.5 mg·h/L and 3.5 mg·h/L	15.8 mg·h/L and 6.0 mg·h/L and 4.4 mg·h/L	more than 1.0 l/kg	570	720	5.9 ± 2.6	7.4 ± 1.7	0.09 (0.02) l/kg	0.09 (0.03) l/kg	0.3 (0.2-0.5) l/kg	1.5 ± 1.1	sterile	30	0.125 (≈ 0.107 µM)	–
colistin methanesulphonate [CMS]	–	–	–	–	–	–	–	–	–	–	–	–	–	–	–	–	unstable
